Assay results of several laboratories.
Lines come from different studies, so protocols differ.

SMILES | cell line | test | setting | measurement | value
Cc1cc(Nc2ncc(Cl)c(Nc3ccccc3S(=O)(=O)C(C)C)n2)c(OC(C)C)cc1C1CCNCC1 | NCI-H3122 | cell growth or viability, MTT | 0.08 µg/mL, 72 h | inhibition | 64.2%
Oc1ccc(Br)cc1-c1nc2ccccc2[nH]1 | human Rhabdomyosarcoma cell | cell growth or viability, MTT | 48 h | IC50 | 7.25 µM
Cc1cccc(/C=N/NC(=O)c2ccc(Nc3cc(C)nc4c(O)cccc34)cc2)n1 | SMMC-7721 | cell growth or viability, MTT | 20 µM | inhibition | 19.9%
Clc1ccc(Cn2c(-c3ccc(Cl)cc3)nc3ccccc32)cc1 | human Rhabdomyosarcoma cell | cell growth or viability, MTT | – | IC50 | 9.67 µM
COc1cc(/C=C/c2cc(/C=C/c3ccncc3)[nH]n2)ccc1O | CHO-K1 | cell growth or viability, MTT | 72 h | IC50 | 32.2 µM
COc1ccc(-c2ccc(/C(C)=N/O)c(O)c2Cl)cc1Cl | NCI-H1299 | cell growth or viability, MTT | 30 µM, 48 h | viability | 65%
CCC[C@@H]1CNC(=O)C(=O)N1C[C@@H]1CCCN1C[C@H](Cc1ccc(O)cc1)N1C[C@@H](Cc2ccc(O)cc2)N(CC(CC)c2ccccc2)C(=O)C1=O (stereo partly shown) | CHO-K1 | cell growth or viability, ATP luminescence | 100 µM | inhibition | 0%
O=C(/C=C(O)/C=C/c1ccc[nH]1)/C=C/c1c[nH]c2ccccc12 | CHO-K1 | cell growth or viability, MTT | 72 h | IC50 | 11 µM
COc1ccc(-c2ccc(/C(C)=N/O)c(O)c2Cl)cc1 | NCI-H1299 | cell growth or viability, MTT | 30 µM, 48 h | viability | 73%
COc1cc(/C=C/c2cc(/C=C/c3cccnc3)[nH]n2)ccc1O | CHO-K1 | cell growth or viability, SRB | 72 h | IC50 | 13.6 µM
C[C@@H](Oc1cc(-c2cnn(C3CCNCC3)c2)cnc1N)c1c(Cl)ccc(F)c1Cl | NCI-H3122 | cell growth or viability, MTT | 0.2 µg/mL, 72 h | inhibition | 52.9%
CS(=O)(=O)CCNCc1ccc(-c2ccc3ncnc(Nc4ccc(OCc5cccc(F)c5)c(Cl)c4)c3c2)o1 | NCI-H1299 | cell growth or viability, MTT | 72 h | EC50 | 41000 nM
Clc1ccc(-c2nc3ccccc3[nH]2)cc1Cl | human Rhabdomyosarcoma cell | cell growth or viability, MTT | 48 h | IC50 | 10.4 µM
N#C[Se]CCOc1ccccc1Oc1ccccc1 | Vero | cell growth or viability | 72 h | CC50 | > 20 µM
COCCCN1C(/C=C/c2cccnc2)=CC(=O)CC1c1cccnc1 (stereo not shown) | CHO-K1 | cell growth or viability, SRB | 72 h | IC50 | > 75 µM
N#C[Se]CC1Cc2ccc(Oc3ccccc3)cc2O1 (racemic) | Vero | cell growth or viability | 72 h | CC50 | > 20 µM
COc1ccc(-c2ccc(-c3ccc(C(=N)N)nc3)s2)cc1 | M14 | cell growth or viability, SRB | – | GI50 | 1.8 µM
CC(=O)c1cccc(N=Nc2c(C(=O)O)cc(O)c(O)c2O)c1 | RAW264.7 | TNF-α release, inhibitor, ELISA | 10 µM, LPS-stimulated | inhibition | 48%
Cc1cc(Nc2ccc(C(=O)N/N=C/c3ccc(C)s3)cc2)c2cccc(O)c2n1 | SMMC-7721 | cell growth or viability, MTT | 20 µM | inhibition | 25.1%
C=CC(=O)N1CCN(c2nc(=O)n(-c3c(C)ccnc3C(C)C)c3nc(-c4c(O)cccc4F)c(F)cc23)[C@@H](C)C1 | NCI-H1437 | cell growth or viability, resazurin | 72 h | GI50 | > 10 µM
Cc1ccc(/C=N/NC(=O)c2ccc(Nc3cc(C)nc4c(O)cccc34)cc2)cc1 | SMMC-7721 | cell growth or viability, MTT | 20 µM | inhibition | 50.8%
C/C(=N\O)c1ccc(-c2ccc(OC(F)(F)F)cc2)c(Cl)c1O | NCI-H1299 | cell growth or viability, MTT | 30 µM, 48 h | viability | 106%

SMILES | cell line | test | setting | measurement | value
COc1cc(/C=C/C(=O)/C=C(O)/C=C/c2cccc3cnccc23)ccc1O | CHO-K1 | cell growth or viability, MTT | 72 h | IC50 | 7.6 µM
C/C(=N\O)c1ccc(-c2ccc(O)c(C)c2)c(Cl)c1O | NCI-H1299 | cell growth or viability, MTT | 30 µM, 48 h | viability | 62%
Cc1cc(Nc2ccc(C(=O)N/N=C/c3cccc(Oc4ccccc4)c3)cc2)c2cccc(O)c2n1 | SMMC-7721 | cell growth or viability, MTT | 20 µM | inhibition | 37.6%
O=C1CCC(N2Cc3cc(CNC(=O)C(F)(F)c4ccc(Cl)cc4)ccc3C2=O)C(=O)N1 (stereo not shown) | MHHCALL4 | cell growth or viability, ATP luminescence | – | EC50 | 4.13 nM
COc1cc(Nc2nccc(-c3cnn4nc(OC)ccc34)n2)cc(C(F)(F)F)c1 | NCI-H1437 | cell growth or viability, ATP luminescence | – | IC50 | 0.75 µM
Cc1cc(Nc2ccc(C(=O)N/N=C/c3ccc[nH]3)cc2)c2cccc(O)c2n1 | SMMC-7721 | cell growth or viability, MTT | 20 µM | inhibition | 16.1%
C=C(F)C(=O)N1CCN(c2nc(OC[C@@H]3CCCN3C)nc3c2CCN(c2cccc4cccc(Cl)c24)C3)C[C@@H]1CC#N | NCI-H1437 | cell growth or viability, resazurin | 72 h | GI50 | 3.68 µM
COc1cc(/C=C/C(=O)/C=C(O)/C=C/c2ccc[nH]2)ccc1O | CHO-K1 | cell growth or viability, MTT | 72 h | IC50 | 24.1 µM
Cc1ccc2nc(-c3c4ccccc4cc4ccccc34)[nH]c2c1 | human Rhabdomyosarcoma cell | cell growth or viability, MTT | 48 h | IC50 | 27 µM
C/C(=N\O)c1ccc(-c2cccc(O)c2)c(Cl)c1O | NCI-H1299 | cell growth or viability, MTT | 30 µM, 48 h | viability | 22%
Cc1cc(Nc2ccc(C(=O)N/N=C/c3ccnc(Cl)c3)cc2)c2cccc(O)c2n1 | SMMC-7721 | cell growth or viability, MTT | 20 µM | inhibition | 19.8%
O=C1CCC(N2C(=O)c3ccc(NS(=O)(=O)c4ccccc4OC(F)(F)F)cc3C2=O)C(=O)N1 (stereo not shown) | MHHCALL4 | cell growth or viability, ATP luminescence | – | EC50 | 0.0425 nM
c1ccc2c(-c3nc4ccccc4[nH]3)c3ccccc3cc2c1 | human Rhabdomyosarcoma cell | cell growth or viability, MTT | 48 h | IC50 | 7.66 µM
O=C(Cn1ccnc1[N+](=O)[O-])NCc1ccccc1 | Vero | cell growth or viability | 72 h | CC50 | > 10 µM
Cc1cc(=O)n(C)c2cc(N3C(=O)CC[C@H](NS(=O)(=O)CC(C)C)[C@H]3c3ccc(Cl)cc3)ccc12 | HL-60 | cell growth or viability | 7 days | EC50 | 5030 nM
c1cncc(-c2nc3ccccc3[nH]2)c1 | human Rhabdomyosarcoma cell | cell growth or viability, MTT | 48 h | IC50 | 87.7 µM
Cc1cc(Nc2ccc(C(=O)N/N=C/c3nc4ccccc4[nH]3)cc2)c2cccc(O)c2n1 | SMMC-7721 | cell growth or viability, MTT | 20 µM | inhibition | 28.3%
Clc1ccc(-c2nc3ccccc3[nH]2)c(Cl)c1 | human Rhabdomyosarcoma cell | cell growth or viability, MTT | 48 h | IC50 | 35 µM
CC(=O)Oc1ccc(/C=N/NC(=O)c2ccc(Nc3cc(C)nc4c(O)cccc34)cc2)cc1 | SMMC-7721 | cell growth or viability, MTT | 20 µM | inhibition | 14.1%
CC(C)C[C@H](NC(=O)[C@H](Cc1ccccc1)NC(=O)c1cnccn1)B(O)O | COR-L279 | cell growth or viability, ATP luminescence | – | IC50 | 0.0076 µM
CN(C)c1ccc(-c2nc3ccccc3[nH]2)cc1 | human Rhabdomyosarcoma cell | cell growth or viability, MTT | 48 h | IC50 | 50.5 µM
